Test results taken from ChEMBL document CHEMBL1141106, “Synthesis, binding affinity at glutamic acid receptors, neuroprotective effects, and molecular modeling investigation of novel dihydroisoxazole amino acids” (J Med Chem, 2005).
pEC50, pIC50, pKi: −log10 of the molar value.

How the values were obtained:
[1] = molecular target: T1, Metabotropic glutamate receptor 1 (Rattus norvegicus, UniProt P23385); assay: Binding affinity for mGluR1 receptor expressed in CHO cells; type: cell-based
[2] = molecular target: T2, Metabotropic glutamate receptor 2 (Rattus norvegicus, UniProt P31421); assay: Binding affinity for mGluR2 receptor expressed in CHO cells; type: cell-based
T2 sequence (P31421 whole entry): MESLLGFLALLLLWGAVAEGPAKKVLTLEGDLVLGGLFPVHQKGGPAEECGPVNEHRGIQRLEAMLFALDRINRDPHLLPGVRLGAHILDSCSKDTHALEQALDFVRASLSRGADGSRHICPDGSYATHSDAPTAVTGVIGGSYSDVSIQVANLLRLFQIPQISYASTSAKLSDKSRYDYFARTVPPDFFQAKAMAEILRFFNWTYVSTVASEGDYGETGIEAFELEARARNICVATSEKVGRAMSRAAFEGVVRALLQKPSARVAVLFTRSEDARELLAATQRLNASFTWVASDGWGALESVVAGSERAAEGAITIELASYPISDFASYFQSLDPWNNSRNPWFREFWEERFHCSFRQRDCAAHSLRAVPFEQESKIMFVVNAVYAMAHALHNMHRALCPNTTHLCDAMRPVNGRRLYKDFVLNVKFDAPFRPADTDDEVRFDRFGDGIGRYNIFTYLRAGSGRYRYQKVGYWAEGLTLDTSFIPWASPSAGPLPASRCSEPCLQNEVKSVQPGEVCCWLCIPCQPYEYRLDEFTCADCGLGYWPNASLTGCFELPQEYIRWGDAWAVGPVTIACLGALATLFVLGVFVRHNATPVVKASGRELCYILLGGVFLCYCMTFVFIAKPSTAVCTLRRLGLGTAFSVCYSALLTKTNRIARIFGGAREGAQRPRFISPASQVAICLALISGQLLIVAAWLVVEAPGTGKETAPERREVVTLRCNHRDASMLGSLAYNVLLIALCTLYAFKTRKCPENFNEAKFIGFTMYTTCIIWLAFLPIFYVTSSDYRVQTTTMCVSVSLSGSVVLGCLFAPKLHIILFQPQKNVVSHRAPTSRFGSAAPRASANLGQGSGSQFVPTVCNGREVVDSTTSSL

[3] = molecular target: T3, Metabotropic glutamate receptor 4 (Rattus norvegicus, UniProt P31423); assay: Binding affinity for mGluR4 receptor expressed in CHO cells; type: cell-based
T3 sequence (P31423 whole entry): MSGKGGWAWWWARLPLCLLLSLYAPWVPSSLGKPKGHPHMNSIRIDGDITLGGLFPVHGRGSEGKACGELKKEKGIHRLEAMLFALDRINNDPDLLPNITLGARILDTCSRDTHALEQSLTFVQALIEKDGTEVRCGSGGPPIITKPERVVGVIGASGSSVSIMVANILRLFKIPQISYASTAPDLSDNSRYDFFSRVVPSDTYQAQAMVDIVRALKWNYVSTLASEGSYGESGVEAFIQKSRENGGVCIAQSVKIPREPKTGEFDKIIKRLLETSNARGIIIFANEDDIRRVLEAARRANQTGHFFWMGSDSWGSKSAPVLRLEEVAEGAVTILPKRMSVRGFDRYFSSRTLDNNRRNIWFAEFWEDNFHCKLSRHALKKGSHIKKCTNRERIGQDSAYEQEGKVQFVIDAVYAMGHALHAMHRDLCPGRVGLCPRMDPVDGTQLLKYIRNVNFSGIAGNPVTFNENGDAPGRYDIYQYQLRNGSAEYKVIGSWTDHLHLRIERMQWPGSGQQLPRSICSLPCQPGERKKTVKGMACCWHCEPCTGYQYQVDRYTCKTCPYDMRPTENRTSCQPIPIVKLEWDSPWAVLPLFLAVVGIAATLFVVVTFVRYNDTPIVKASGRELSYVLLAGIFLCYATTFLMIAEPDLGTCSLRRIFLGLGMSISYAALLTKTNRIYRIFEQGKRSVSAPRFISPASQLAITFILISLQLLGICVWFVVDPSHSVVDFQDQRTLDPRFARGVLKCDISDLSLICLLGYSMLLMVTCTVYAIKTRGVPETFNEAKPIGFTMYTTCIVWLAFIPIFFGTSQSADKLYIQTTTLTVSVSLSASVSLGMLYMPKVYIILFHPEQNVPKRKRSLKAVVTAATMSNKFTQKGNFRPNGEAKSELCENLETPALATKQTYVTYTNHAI

[4] = molecular target: Glutamate receptor ionotropic, AMPA (Rattus norvegicus, UniProt P19490+P19491+P19492+P19493); assay: In vitro inhibitory concentration against AMPA receptor using [3H]AMPA; type: protein-complex assay
How it was run: (§1)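 Displacement binding to rat cortical membranes. Radioligands: NMDA site 2 nM [3H]CGP 39653; AMPA site 5 nM [3H]AMPA; KA site 5 nM [3H]KA without CaCl2. Bound radioactivity was counted by scintillation. IC50 came from nonlinear regression with a Hill-coefficient inhibition equation on percent of total specific binding. Mean ± SEM of at least three independent experiments.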

[5] = Inhibition of 10 uM NMDA induced electrophysiological response in rat cortical wedge preparation
[6] = molecular target: Glutamate receptor ionotropic, kainate; assay: In vitro inhibitory concentration against KA receptor using [3H]KA; type: protein-complex assay, Rattus norvegicus; how it was run: as §1
[7] = molecular target: T1, Metabotropic glutamate receptor 1; assay: Effective concentration against mGluR1 receptor expressed in CHO cells; type: cell-based
How it was run: (§2)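 CHO cell lines stably expressing rat mGluR1a, mGluR2 or mGluR4a. Functional second-messenger read-out: intracellular calcium for mGluR1, cyclic AMP levels for mGluR2 and mGluR4. Values are mean ± SEM of at least three independent experiments.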

[8] = molecular target: T2, Metabotropic glutamate receptor 2; assay: Effective concentration against mGluR2 receptor expressed in CHO cells; type: cell-based; how it was run: as §2
[9] = molecular target: T3, Metabotropic glutamate receptor 4; assay: Effective concentration against mGluR4 receptor expressed in CHO cells; type: cell-based; how it was run: as §2
Glutamate NMDA receptor = assay: In vitro binding affinity for NMDA receptor using [3H]-CGP- 39653; type: protein-complex assay, Rattus norvegicus
How it was run: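 Displacement binding to rat cortical membranes. Bound radioactivity was counted by scintillation. IC50 came from nonlinear regression with a Hill-coefficient inhibition equation on percent of total specific binding. Mean ± SEM of at least three independent experiments.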

[10] = molecular target: T2, Metabotropic glutamate receptor 2; assay: Effective concentration against mGluR2 receptor expressed in CHO cells; weak; type: cell-based; how it was run: as §2
[11] = molecular target: Metabotropic glutamate receptor 4 (Rattus norvegicus) (UniProt P31423); assay: Binding affinity for mGluR4 receptor expressed in CHO cells; weak
Chain of Metabotropic glutamate receptor 4 (Rattus norvegicus) (P31423 whole entry, looked up): as the sequence (P31423 whole entry) above

T1 sequence (P23385 whole entry): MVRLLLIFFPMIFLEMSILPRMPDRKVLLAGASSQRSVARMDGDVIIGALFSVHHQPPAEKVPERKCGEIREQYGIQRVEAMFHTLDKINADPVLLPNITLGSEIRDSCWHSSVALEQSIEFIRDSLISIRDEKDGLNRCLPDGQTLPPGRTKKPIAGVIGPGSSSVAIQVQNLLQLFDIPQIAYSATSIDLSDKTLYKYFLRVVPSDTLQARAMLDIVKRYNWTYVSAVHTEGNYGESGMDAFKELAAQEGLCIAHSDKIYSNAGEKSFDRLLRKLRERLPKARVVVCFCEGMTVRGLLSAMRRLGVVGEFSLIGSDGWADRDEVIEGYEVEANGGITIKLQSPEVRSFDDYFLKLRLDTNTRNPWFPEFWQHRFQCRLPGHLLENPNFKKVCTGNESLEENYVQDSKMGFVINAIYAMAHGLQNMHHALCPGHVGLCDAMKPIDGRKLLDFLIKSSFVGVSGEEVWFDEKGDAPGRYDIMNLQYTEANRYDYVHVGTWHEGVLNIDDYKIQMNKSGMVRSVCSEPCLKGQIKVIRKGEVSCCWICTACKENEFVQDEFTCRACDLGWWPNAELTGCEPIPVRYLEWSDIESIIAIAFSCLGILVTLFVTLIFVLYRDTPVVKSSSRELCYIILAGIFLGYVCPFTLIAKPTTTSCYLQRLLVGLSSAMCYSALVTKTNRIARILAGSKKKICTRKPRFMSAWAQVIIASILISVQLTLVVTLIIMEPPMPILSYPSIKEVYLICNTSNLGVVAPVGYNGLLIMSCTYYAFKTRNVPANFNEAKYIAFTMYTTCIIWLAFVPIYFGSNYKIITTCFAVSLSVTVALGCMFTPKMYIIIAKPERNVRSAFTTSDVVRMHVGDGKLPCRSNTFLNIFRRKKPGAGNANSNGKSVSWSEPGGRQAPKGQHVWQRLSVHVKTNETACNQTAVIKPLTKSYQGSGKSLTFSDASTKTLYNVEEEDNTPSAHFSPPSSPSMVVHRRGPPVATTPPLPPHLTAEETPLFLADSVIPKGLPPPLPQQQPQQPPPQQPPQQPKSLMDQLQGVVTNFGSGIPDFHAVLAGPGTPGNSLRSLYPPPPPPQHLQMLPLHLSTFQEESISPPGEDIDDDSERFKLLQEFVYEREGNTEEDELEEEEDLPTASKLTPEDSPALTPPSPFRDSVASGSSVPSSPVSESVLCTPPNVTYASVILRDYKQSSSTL

| Structure (SMILES) | pKi [1] | pKi [3] | pIC50 [4] | pIC50 [6] | pEC50 [8] | pEC50 [9] | pKi (Glutamate NMDA receptor) | other results |
| --- | --- | --- | --- | --- | --- | --- | --- | --- |
| NC(CC1CC(C(=O)O)=NO1)C(=O)O (racemic; form 1) | < 3.00 | < 3.00 | < 4.00 | < 4.00 | < 3.00 | < 3.00 | 6.68 | pKi [2]: < 3.00; pIC50 [5]: 4.85; pEC50 [7]: < 3.00 |
| N[C@H](C[C@@H]1CC(C(=O)O)=NO1)C(=O)O |  |  | < 4.00 | < 4.00 |  |  | 6.29 |  |
| NC(CC1CC(C(=O)O)=NO1)C(=O)O (racemic; form 2) |  |  |  |  |  |  | 6.02 | pIC50 [5]: 4.52 |
| N[C@H](C[C@H]1CC(C(=O)O)=NO1)C(=O)O |  |  | < 4.00 | < 4.00 |  |  | 7.00 |  |
| N[C@@H](C[C@@H]1CC(C(=O)O)=NO1)C(=O)O |  |  | < 4.00 | < 4.00 |  |  | 5.72 |  |
| N[C@@H](C[C@H]1CC(C(=O)O)=NO1)C(=O)O |  |  | < 4.00 | < 4.00 |  |  |  |  |

The next lines start with results.

| pKi [1] | pKi [3] | pIC50 [4] | pIC50 [6] | pEC50 [8] | pEC50 [9] | pKi (Glutamate NMDA receptor) | Structure (SMILES) | other results |
| --- | --- | --- | --- | --- | --- | --- | --- | --- |
|  |  |  |  |  |  | 4.33 | N[C@@]1(C(=O)O)C[C@@H]2ON=C(C(=O)O)[C@@H]2C1 | EC50 [10]: Not Active |
| < 3.00 | < 3.00 | < 4.00 | < 4.00 | < 3.00 | < 3.00 | 6.63 | N[C@@]1(C(=O)O)C[C@@H]2C(C(=O)O)=NO[C@@H]2C1 | pKi [2]: < 3.00; pEC50 [7]: < 3.00 |
| 4.57 |  |  |  | 4.80 |  | < 4.00 | NC1(C(=O)O)CC2ON=C(C(=O)O)C2C1 (racemic; form 2) | pKi ([3]; cho): < 3.00; pEC50 ([9]; cho): < 3.00 |
| 4.03 | < 3.00 | < 4.00 | < 4.00 |  | < 3.00 | 6.43 | NC1(C(=O)O)CC2ON=C(C(=O)O)C2C1 (racemic; form 1) | pIC50 [5]: 4.85 |
| 4.48 | < 3.00 |  |  | 5.04 | < 3.00 |  | N[C@]1(C(=O)O)C[C@@H]2C(C(=O)O)=NO[C@@H]2C1 | Ki [11]: weak |
| < 3.00 |  |  |  | < 3.00 |  |  | N[C@]1(C(=O)O)C[C@@H]2ON=C(C(=O)O)[C@@H]2C1 | pKi [2]: < 3.00; pEC50 [7]: < 3.00 |
